B1: Osa-1-4 twister ribozyme (parent)
chain: CCGCCUAACACUGCCAAUGCCGGUCCCAAGCCCGGAUAAAAGUGGAGGGGGCGG

The variants in the series derive from B1. Description: self-cleavage, relative activity (ratio to wild type); higher = more cleavage; co-transcriptional. In short, it runs like this: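 A DNA template encoding a 54-nucleotide twister ribozyme from Oryza sativa was made so that each of the 48 positions downstream of the cleavage site carried 97 % wild-type base and 1 % of each other base. Transcription in vitro ran for 2 h at 37 °C, during which the ribozyme could cleave itself. Reverse transcription used a template-switching oligonucleotide, and the products were PCR-amplified and deep-sequenced. Each read was scored as cleaved or uncleaved by whether upstream sequence was present, and relative activity is the fraction cleaved normalised to wild type.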
For the variant A29C C26A, the self-cleavage came out at 0.02. As to A29C C26U, the self-cleavage is 0.03. As for A29C C26G, the figure is 0.02; as for A29C A36U, 0.04; as for A29C A36G, 0.07.

As to A29C A36C, the self-cleavage is 0.03. Regarding A28U C11A, the self-cleavage turned out to be 0.27. As for A28U C11G, the self-cleavage was found to be 0.12.

For A28U C11U, the self-cleavage was determined as 0.7. To A28U G42C belongs 0.09; to A28U G42A, 0.16; to A28U G42U, 0.06. To A28U C52U belongs 0.97; to A28U C52A, 0.93. For A28U C52G, the self-cleavage came out at 0.96. As for A29C A40C, the figure is 0.02; as for A29C A40G, 0.02; as for A29C A40U, 0.04. As for A28U G51U, the figure is 0.2; as for A28U G51C, 0.08; as for A28U G51A, 0.28. As to A29C C52G, the self-cleavage worked out at 0.05. As for A29C C52U, the figure is 0.06; as for A29C C52A, 0.06; as for A29G A8U, 0.07. A29G A8G: the self-cleavage came out at 0.11. On to A29G A8C, for which the self-cleavage worked out at 0.04.

As to A28U G54A, the self-cleavage was 0.66. To A28U G54U belongs 0.72; to A28U G54C, 0.71; to A29C G49C, 0.01. To A29C G49A belongs 0.02; to A29C G49U, 0.02; to A29C C20G, 0.02.

With A29C C20U, the self-cleavage was determined as 0.08. To A29C C20A belongs 0.03; to A29C C32G, 0.03; to A29C C32A, 0.03. A29C C32U: the self-cleavage was found to be 0.03. To A29C U37C belongs 0.04. As to A29C U37G, the self-cleavage was 0.06. As for A29C U37A, the figure is 0.04; as for A29C G23A, 0.05.

As for A29C G23C, the self-cleavage turned out to be 0.02. To A29C G23U belongs 0.02.

Regarding A29C A38C, the self-cleavage was 0.04.

Take A29C A38G: the self-cleavage was found to be 0.04. To A29C A38U belongs 0.03; to A28U G44A, 0.74; to A28U G44C, 0.78. As for A28U G44U, the self-cleavage came out at 0.49. A28U C20G: the self-cleavage was found to be 0.09.

On to A28U C20U, for which the self-cleavage worked out at 0.95.

Take A28U C20A: the self-cleavage worked out at 0.9. As to A28U C15U, the self-cleavage is 0.1. As for A28U C15G, the figure is 0.14. To A28U C15A belongs 0.11; to A29C U43G, 0.05; to A29C U43A, 0.03. Regarding A29C U43C, the self-cleavage stood at 0.03. As for A29C G35U, the figure is 0.05. Regarding A29C G35A, the self-cleavage was found to be 0.04. As for A29C G35C, the figure is 0.02. As for A29C C25U, the figure is 0.03; as for A29C C25A, 0.04. To A29C C25G belongs 0.02.

Consider A29G C26G, for which the self-cleavage was found to be 0.1. With A29G C26U, the self-cleavage came to 0.08. On to A29G C26A, for which the self-cleavage was determined as 0.04. Regarding A29C C11A, the self-cleavage came out at 0.04. As for A29C C11G, the figure is 0.02. To A29C C11U belongs 0.04; to A29C A8C, 0.04. To A29C A8U belongs 0.02. With A29C A8G, the self-cleavage was 0.03.

For A28U C25A, the self-cleavage was 0.07. To A28U C25G belongs 0.05. To A28U C25U belongs 0.28; to A28U C27U, 0.15; to A28U C27G, 0.05. As for A28U C27A, the figure is 0.09; as for A29C U12G, 0.03. As to A29C U12C, the self-cleavage was 0.03. To A29C U12A belongs 0.05. For A28U G23A, the self-cleavage worked out at 0.14.

Consider A28U G23U, for which the self-cleavage is 0.07. As for A28U G23C, the figure is 0.05.

A28U A7U: the self-cleavage was 0.07. For A28U A7G, the self-cleavage was 0.13. In the case of A28U A7C, the self-cleavage is 0.04. For the variant A28U A41C, the self-cleavage was found to be 0.79.

Consider A28U A41U, for which the self-cleavage is 0.93.

With A28U A41G, the self-cleavage was found to be 0.29. To A28U C21A belongs 0.16; to A28U C21G, 0.07. Take A28U C21U: the self-cleavage was found to be 0.93. As for A29C G30C, the figure is 0.01; as for A29C G30U, 0.02.

Turning to A29C G30A, the self-cleavage stood at 0.02. As for A29C G22U, the figure is 0.05; as for A29C G22C, 0.03; as for A29C G22A, 0.08.

Regarding A29G C27A, the self-cleavage came out at 0.06. To A29G C27U belongs 0.05; to A29G C27G, 0.06.

For A29C G54U, the self-cleavage was found to be 0.08. To A29C G54C belongs 0.04; to A29C G54A, 0.03.

Take A28G U24G: the self-cleavage turned out to be 0.02. To A28G U24C belongs 0.07; to A28G U24A, 0.06; to A29C G50A, 0.05. As for A29C G50U, the figure is 0.04; as for A29C G50C, 0.03. To A28U A39U belongs 0.76.

A28U A39G: the self-cleavage is 0.79. As for A28U A39C, the figure is 0.63. In the case of A29C U18A, the self-cleavage was 0.04. As for A29C U18C, the figure is 0.04; as for A29C U18G, 0.06.

With A29C A46U, the self-cleavage came out at 0.02.

Regarding A29C A46C, the self-cleavage was 0.02. As for A29C A46G, the figure is 0.02.

Take A29C G51C: the self-cleavage stood at 0.02. As for A29C G51U, the figure is 0.03; as for A29C G51A, 0.03; as for A28U G19U, 0.13. As for A28U G19C, the figure is 0.07; as for A28U G19A, 0.24. To A28U C9U belongs 0.57; to A28U C9G, 0.35; to A28U C9A, 0.16. Turning to A29C C14A, the self-cleavage turned out to be 0.02. To A29C C14U belongs 0.03; to A29C C14G, 0.02; to A28U C33A, 0.08. Take A28U C33U: the self-cleavage is 0.49. To A28U C33G belongs 0.05; to A28U G49U, 0.09. To A28U G49A belongs 0.08.

A28U G49C: the self-cleavage was 0.06. To A29G A41C belongs 0.21.

Consider A29G A41U, for which the self-cleavage amounted to 0.46. To A29G A41G belongs 0.12. As for A28U A36C, the figure is 0.21; as for A28U A36G, 0.99; as for A28U A36U, 0.94. As for A28U U12G, the figure is 0.11; as for A28U U12A, 0.38. As for A28U U12C, the self-cleavage worked out at 0.13. As for A29C G53U, the figure is 0.03; as for A29C G53C, 0.02. For A29C G53A, the self-cleavage was 0.03. Regarding A29G C15A, the self-cleavage came out at 0.06.

Take A29G C15G: the self-cleavage came out at 0.08. Regarding A29G C15U, the self-cleavage amounted to 0.05. On to A29G A46G, for which the self-cleavage came to 0.04. To A29G A46C belongs 0.03; to A29G A46U, 0.04; to A29C, 0.05. As for A29G, the figure is 0.4; as for A29C U24A, 0.04; as for A29C U24G, 0.02. As for A29C U24C, the figure is 0.09; as for A28U U24A, 0.08; as for A28U U24G, 0.02.

Regarding A28U U24C, the self-cleavage amounted to 0.09.

(Values after the RNAGym collection of RNA variant scans (doi:10.1002/anie.201605470).)
